Residues, ends and D or L forms follow the SMILES beside them. *: point of attachment. X1 = Cc1cc2nc(-c3ccc(O)c(C(=O)*)c3)[nH]c2cc1C
Tested on: Eudrilus
Test: Anthelmintic activity against Eudrilus sp. assessed as mean death time
Assay type: functional
Conditions: not given
How it was run: (§1)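 Earthworms exposed to test suspensions at 2 mg mL−1, prepared by triturating compound with Tween 80 (0.5%) and distilled water, stirring 30 min, then diluting to 0.2% w/v. Mebendazole suspension was made the same way. Death was confirmed by moving worms into 50 °C warm water and looking for movement. Mean death time (min) taken from triplicate sets.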

| SMILES | Time [min] |
| --- | --- |
| COC(=O)[C@H](Cc1cnc[nH]1)NC(=O)CNC(=O)[C@H](Cc1c[nH]c2ccccc12)NC(=O)CNC(=O)c1cc(-c2nc3cc(C)c(C)cc3[nH]2)ccc1O (X1-GWGH-OMe) | 20.94 |

Tested on: not listed separately
Test: Growth inhibition of DLA cells at 62.5 ug/mL after 3 hrs
Assay type: functional
Conditions: Mus musculus
How it was run: (§2)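 DLA and EAC cells passaged intraperitoneally in albino mice, harvested after 15–20 days and adjusted to 1 × 10⁶ cells/mL. Dilutions in Dulbecco's medium (500–31.25, some down to 3.91 µg/mL; 5-FU reference) mixed 1:1 with cells and held 3 h at 37 °C. Trypan blue exclusion gave % growth inhibition; CTC50 by graphical extrapolation.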

| SMILES | inhibition at 62.5 µg/mL [%] |
| --- | --- |
| COC(=O)[C@H](Cc1cnc[nH]1)NC(=O)CNC(=O)[C@H](Cc1c[nH]c2ccccc12)NC(=O)CNC(=O)c1cc(-c2nc3cc(C)c(C)cc3[nH]2)ccc1O (X1-GWGH-OMe) | 100 |

Tested on: not listed separately
Test: Growth inhibition of DLA cells at 31.25 ug/mL after 3 hrs
Assay type: functional
Conditions: Mus musculus
How it was run: as §2

| SMILES | inhibition at 31.25 µg/mL [%] |
| --- | --- |
| COC(=O)[C@H](Cc1cnc[nH]1)NC(=O)CNC(=O)[C@H](Cc1c[nH]c2ccccc12)NC(=O)CNC(=O)c1cc(-c2nc3cc(C)c(C)cc3[nH]2)ccc1O (X1-GWGH-OMe) | 86.8 |

Tested on: not listed separately
Test: Growth inhibition of DLA cells after 3 hrs
Assay type: functional
Conditions: Mus musculus
How it was run: as §2

| SMILES | CC50 [µM] |
| --- | --- |
| COC(=O)[C@H](Cc1cnc[nH]1)NC(=O)CNC(=O)[C@H](Cc1c[nH]c2ccccc12)NC(=O)CNC(=O)c1cc(-c2nc3cc(C)c(C)cc3[nH]2)ccc1O (X1-GWGH-OMe) | 15.3 |

Tested on: not listed separately
Test: Growth inhibition of EAC cells at 62.5 ug/mL after 3 hrs
Assay type: functional
Conditions: Mus musculus, Ehrlich
How it was run: as §2

| SMILES | inhibition at 62.5 µg/mL [%] |
| --- | --- |
| COC(=O)[C@H](Cc1cnc[nH]1)NC(=O)CNC(=O)[C@H](Cc1c[nH]c2ccccc12)NC(=O)CNC(=O)c1cc(-c2nc3cc(C)c(C)cc3[nH]2)ccc1O (X1-GWGH-OMe) | 100 |

Tested on: not listed separately
Test: Growth inhibition of EAC cells at 31.25 ug/mL after 3 hrs
Assay type: functional
Conditions: Mus musculus, Ehrlich
How it was run: as §2

| SMILES | inhibition at 31.25 µg/mL [%] |
| --- | --- |
| COC(=O)[C@H](Cc1cnc[nH]1)NC(=O)CNC(=O)[C@H](Cc1c[nH]c2ccccc12)NC(=O)CNC(=O)c1cc(-c2nc3cc(C)c(C)cc3[nH]2)ccc1O (X1-GWGH-OMe) | 71.4 |

Tested on: not listed separately
Test: Growth inhibition of EAC cells after 3 hrs
Assay type: functional
Conditions: Mus musculus, Ehrlich
How it was run: as §2

| SMILES | CC50 [µM] |
| --- | --- |
| COC(=O)[C@H](Cc1cnc[nH]1)NC(=O)CNC(=O)[C@H](Cc1c[nH]c2ccccc12)NC(=O)CNC(=O)c1cc(-c2nc3cc(C)c(C)cc3[nH]2)ccc1O (X1-GWGH-OMe) | 18.9 |

Tested on: not listed separately
Test: Growth inhibition of DLA cells at 15.63 ug/mL after 3 hrs
Assay type: functional
Conditions: Mus musculus
How it was run: as §2

| SMILES | inhibition at 15.63 µg/mL [%] |
| --- | --- |
| COC(=O)[C@H](Cc1cnc[nH]1)NC(=O)CNC(=O)[C@H](Cc1c[nH]c2ccccc12)NC(=O)CNC(=O)c1cc(-c2nc3cc(C)c(C)cc3[nH]2)ccc1O (X1-GWGH-OMe) | 55.3 |

Tested on: not listed separately
Test: Growth inhibition of DLA cells at 7.81 ug/mL after 3 hrs
Assay type: functional
Conditions: Mus musculus
How it was run: as §2

| SMILES | inhibition at 7.81 µg/mL [%] |
| --- | --- |
| COC(=O)[C@H](Cc1cnc[nH]1)NC(=O)CNC(=O)[C@H](Cc1c[nH]c2ccccc12)NC(=O)CNC(=O)c1cc(-c2nc3cc(C)c(C)cc3[nH]2)ccc1O (X1-GWGH-OMe) | 44.7 |

Tested on: not listed separately
Test: Growth inhibition of DLA cells at 3.91 ug/mL after 3 hrs
Assay type: functional
Conditions: Mus musculus
How it was run: as §2

| SMILES | inhibition at 3.91 µg/mL [%] |
| --- | --- |
| COC(=O)[C@H](Cc1cnc[nH]1)NC(=O)CNC(=O)[C@H](Cc1c[nH]c2ccccc12)NC(=O)CNC(=O)c1cc(-c2nc3cc(C)c(C)cc3[nH]2)ccc1O (X1-GWGH-OMe) | 26.3 |

Tested on: not listed separately
Test: Growth inhibition of EAC cells at 15.63 ug/mL after 3 hrs
Assay type: functional
Conditions: Mus musculus, Ehrlich
How it was run: as §2

| SMILES | inhibition at 15.63 µg/mL [%] |
| --- | --- |
| COC(=O)[C@H](Cc1cnc[nH]1)NC(=O)CNC(=O)[C@H](Cc1c[nH]c2ccccc12)NC(=O)CNC(=O)c1cc(-c2nc3cc(C)c(C)cc3[nH]2)ccc1O (X1-GWGH-OMe) | 53.6 |

Tested on: not listed separately
Test: Growth inhibition of EAC cells at 7.81 ug/mL after 3 hrs
Assay type: functional
Conditions: Mus musculus, Ehrlich
How it was run: as §2

| SMILES | inhibition at 7.81 µg/mL [%] |
| --- | --- |
| COC(=O)[C@H](Cc1cnc[nH]1)NC(=O)CNC(=O)[C@H](Cc1c[nH]c2ccccc12)NC(=O)CNC(=O)c1cc(-c2nc3cc(C)c(C)cc3[nH]2)ccc1O (X1-GWGH-OMe) | 35.7 |

Tested on: not listed separately
Test: Growth inhibition of EAC cells at 3.91 ug/mL after 3 hrs
Assay type: functional
Conditions: Mus musculus, Ehrlich
How it was run: as §2

| SMILES | inhibition at 3.91 µg/mL [%] |
| --- | --- |
| COC(=O)[C@H](Cc1cnc[nH]1)NC(=O)CNC(=O)[C@H](Cc1c[nH]c2ccccc12)NC(=O)CNC(=O)c1cc(-c2nc3cc(C)c(C)cc3[nH]2)ccc1O (X1-GWGH-OMe) | 7.14 |

Tested on: not listed separately
Test: Anthelmintic activity against Megascoplex konkanensis ICARBC 211 assessed as mean paralyzing time
Assay type: functional
Conditions: not given
How it was run: (§3)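 Earthworms exposed to test suspensions at 2 mg mL^-1 (0.2% w/v), made by triturating compound with Tween 80 (0.5%) and distilled water, then mechanically stirred 30 min. Mebendazole suspension prepared alike as reference. Paralysis and death times recorded; death confirmed by no movement in 50 °C water. Means from triplicate sets.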

| SMILES | TIME [h] |
| --- | --- |
| COC(=O)[C@H](Cc1cnc[nH]1)NC(=O)CNC(=O)[C@H](Cc1c[nH]c2ccccc12)NC(=O)CNC(=O)c1cc(-c2nc3cc(C)c(C)cc3[nH]2)ccc1O (X1-GWGH-OMe) | 0.157 |

Tested on: not listed separately
Test: Anthelmintic activity against Megascoplex konkanensis ICARBC 211 assessed as mean death time
Assay type: functional
Conditions: not given
How it was run: as §3

| SMILES | TIME [h] |
| --- | --- |
| COC(=O)[C@H](Cc1cnc[nH]1)NC(=O)CNC(=O)[C@H](Cc1c[nH]c2ccccc12)NC(=O)CNC(=O)c1cc(-c2nc3cc(C)c(C)cc3[nH]2)ccc1O (X1-GWGH-OMe) | 0.291 |

Tested on: Pontoscolex corethrurus
Test: Anthelmintic activity against Pontoscolex corethrurus ICARBC 408 assessed as mean paralyzing time
Assay type: functional
Conditions: not given
How it was run: as §3

| SMILES | Time [min] |
| --- | --- |
| COC(=O)[C@H](Cc1cnc[nH]1)NC(=O)CNC(=O)[C@H](Cc1c[nH]c2ccccc12)NC(=O)CNC(=O)c1cc(-c2nc3cc(C)c(C)cc3[nH]2)ccc1O (X1-GWGH-OMe) | 14.34 |

Tested on: Pontoscolex corethrurus
Test: Anthelmintic activity against Pontoscolex corethrurus ICARBC 408 assessed as mean death time
Assay type: functional
Conditions: not given
How it was run: as §1

| SMILES | Time [min] |
| --- | --- |
| COC(=O)[C@H](Cc1cnc[nH]1)NC(=O)CNC(=O)[C@H](Cc1c[nH]c2ccccc12)NC(=O)CNC(=O)c1cc(-c2nc3cc(C)c(C)cc3[nH]2)ccc1O (X1-GWGH-OMe) | 26.21 |
